Measurements as given in ChEMBL document CHEMBL1156555, “Synthesis and anti-inflammatory activity of 2-aryloxy methyl oxazolines” (Bioorg Med Chem Lett, 2008).

Columns and labels:
[1] = system: Rattus norvegicus; experiment: Toxic ulcerogenic effect in albino rat assessed as incidence of ulcer at 400 mg/kg, po; assay type: toxicity, organism-based; design: dose 400 mg/kg, route oral; conditions: in vivo
In short: (§1)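 Rats (200–230 g) in groups of 10 were fasted 24 h, then given the compound orally. They were killed 5 h after dosing. Stomach and small intestine were examined under a microscope for hyperemia, epithelial shedding, petechiae, frank haemorrhage, and erosion or ulceration with or without perforation. Any of these criteria counted as ulcerogenic.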

[2] = system: Rattus norvegicus; experiment: Toxic ulcerogenic effect in albino rat assessed as incidence of ulcer at 100 mg/kg, po; assay type: toxicity, organism-based; design: dose 100 mg/kg, route oral; conditions: in vivo; in short: as §1
[3] = species on record: Oryctolagus cuniculus; experiment: Inhibition of cyclooxygenase in rabbit colon microsomes assessed as reduction in conversion of arachidonic acid to PGE2 at 10 uM by liquid scintillation spectrometry relative to control
In short: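 Rabbit distal colon mucosa (2–3 g) was homogenized in 0.1 M Tris pH 8.0, and the microsomal pellet was used fresh. Microsomes were incubated with the test agent for 10 min at 37 °C in Tris-HCl pH 8.0 with 2 mM reduced glutathione, L-tryptophan and hematin. Products were separated by isocratic HPLC (150 mM orthophosphoric acid pH 3.5, 30% acetonitrile; UV 214 nm), and PGE2-co-eluting radioactivity was counted by liquid scintillation.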

[4] = system: Rattus norvegicus; experiment: Toxic ulcerogenic effect in albino rat assessed as incidence of hyperemia at 400 mg/kg, po; assay type: toxicity, organism-based; design: dose 400 mg/kg, route oral; conditions: in vivo; in short: as §1
[5] = Acute toxicity in albino rat assessed as mortality after 24 hrs; assay type: organism-based; conditions: in vivo, read-out: ALD50
In short: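 Albino rats (200–230 g), groups of 10, given test compounds intraperitoneally at several dose levels. Percent mortality per group recorded 24 h after dosing. ALD50 calculated from the mortality data by a previously described method.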

[6] = system: Rattus norvegicus; experiment: Antiinflammatory activity in po dosed albino rat assessed as inhibition of carrageenan-induced paw edema administered 30 mins prior to challenge; assay type: functional
[7] = system: Rattus norvegicus; experiment: Antiinflammatory activity in albino rat assessed as inhibition of carrageenan-induced paw edema at 40 mg/kg, po administered 30 mins prior to challenge relative to control; assay type: functional
In short: (§2)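 Groups of five rats (200–230 g) were dosed orally. After 30 min, 0.2 ml of 1% carrageenan in 0.9% NaCl was injected subcutaneously into the hind-paw plantar aponeurosis. Paw volume was read by water plethysmometer before and at 3 h. % inhibition = (1 − vt/vc) × 100, using mean relative oedema changes against five carrageenan-only controls.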

[8] = system: Rattus norvegicus; experiment: Toxic ulcerogenic effect in albino rat assessed as incidence of hyperemia at 100 mg/kg, po; assay type: toxicity, organism-based; design: dose 100 mg/kg, route oral; conditions: in vivo; in short: as §1
[9] = system: Rattus norvegicus; experiment: Toxic ulcerogenic effect in albino rat assessed as incidence of hyperemia at 200 mg/kg, po; assay type: toxicity, organism-based; design: dose 200 mg/kg, route oral; conditions: in vivo; in short: as §1
[10] = system: Rattus norvegicus; experiment: Antiinflammatory activity in albino rat assessed as inhibition of carrageenan-induced paw edema at 80 mg/kg, po administered 30 mins prior to challenge relative to control; assay type: functional; in short: as §2
[11] = system: Rattus norvegicus; experiment: Toxic ulcerogenic effect in albino rat assessed as incidence of ulcer at 200 mg/kg, po; assay type: toxicity, organism-based; design: dose 200 mg/kg, route oral; conditions: in vivo; in short: as §1
[12] = system: Rattus norvegicus; experiment: Antiinflammatory activity in albino rat assessed as inhibition of carrageenan-induced paw edema at 20 mg/kg, po administered 30 mins prior to challenge relative to control; assay type: functional; in short: as §2

Row | Compound | Activity [1] | Activity [2] | inhibition [3] | Activity [4] | LD50 at 24 h [5] | ED50 [6] | inhibition in vivo at 40 mg/kg [7] | Activity [8] | Activity [9] | inhibition in vivo at 80 mg/kg [10] | Activity [11] | inhibition in vivo at 20 mg/kg [12]
1 | Cc1cccc(OCC2=NCCO2)c1 | 25% | 15% | 70% | 90% | > 1000 mg/kg | 76.2 mg/kg | 44.6% | 50% | 70% | 64.1% | 20% | 16.6%
2 | Cc1ccccc1OCC1=NCCO1 | 40% | 10% | 20% | 100% | > 1000 mg/kg | 78.3 mg/kg | 29.5% | 40% | 60% | 55.3% | 20% | 3.1%
3 | Brc1ccc(OCC2=NCCO2)cc1 | 15% | 5% | 60% | 100% | > 1000 mg/kg | 65.5 mg/kg | 48.5% | 60% | 80% | 60.1% | 10% | 35.5%
4 | Cc1cc(OCC2=NCCO2)ccc1Cl | 40% | 20% | 87% | 100% | > 1000 mg/kg | 60.2 mg/kg | 45.4% | 50% | 70% | 77.1% | 30% | 22.2%
5 | Clc1ccc(OCC2=NCCO2)cc1 | 12% | 10% | – | 90% | > 1000 mg/kg | 51.2 mg/kg | 48.2% | 30% | 60% | 94.1% | 20% | 30.3%
6 | Fc1ccc(OCC2=NCCO2)cc1 | 75% | 50% | – | 50% | > 1000 mg/kg | 75.5 mg/kg | 30.2% | 25% | 40% | 40.5% | 25% | 18.5%
7 | Clc1ccccc1OCC1=NCCO1 | 80% | 40% | – | 60% | > 1000 mg/kg | 77.5 mg/kg | 22.2% | 20% | 40% | 45.5% | 30% | 13.7%
8 | Fc1ccccc1OCC1=NCCO1 | 20% | 10% | 65% | 80% | > 1000 mg/kg | 76.2 mg/kg | 30.5% | 40% | 60% | 60.1% | 15% | 20.6%
9 | COc1ccc(OCC2=NCCO2)cc1 | 15% | 5% | 70% | 90% | > 1000 mg/kg | 77.2 mg/kg | 33.2% | 50% | 70% | 64.1% | 10% | 16.6%
10 | Brc1ccccc1OCC1=NCCO1 | 40% | 10% | 40% | 100% | > 1000 mg/kg | 62.5 mg/kg | 29.1% | 70% | 90% | 62.8% | 20% | 20.1%
11 | CCCCC1C(=O)N(c2ccccc2)N(c2ccccc2)C1=O [PHENYLBUTAZONE] | 90% | 30% | 60% | 90% | – | – | 35.5% | 30% | 60% | 57.2% | 60% | 31.3%
12 | Cc1ccc(OCC2=NCCO2)c(C)c1 | 18% | 15% | – | 75% | > 1000 mg/kg | 57.3 mg/kg | 46.5% | 25% | 50% | 85.5% | 25% | 31.4%
13 | CC(=O)Oc1ccccc1C(=O)O [ASPIRIN] | 90% | 80% | 65% | 90% | – | – | 35.5% | 30% | 60% | 59.6% | 90% | 30.4%
14 | O=[N+]([O-])c1ccc(OCC2=NCCO2)cc1 | 20% | 10% | 85% | 100% | > 1000 mg/kg | 60.5 mg/kg | 30.4% | 50% | 70% | 77.1% | 15% | 29.2%
15 | O=[N+]([O-])c1cccc(OCC2=NCCO2)c1 | 80% | 45% | – | 55% | > 1000 mg/kg | 75.5 mg/kg | 29.4% | 20% | 35% | 46.5% | 30% | 15.5%
16 | O=[N+]([O-])c1ccccc1OCC1=NCCO1 | 45% | 20% | 30% | 90% | > 1000 mg/kg | 70.1 mg/kg | 35.5% | 30% | 55% | 50.5% | 25% | 20.5%
